Read-outs that look alike come from different tables or passages of the source.
Tests used:
[1] = cited from earlier work
[2] = 24-h euglycaemic clamp after a single SC dose; type: in vivo, healthy subjects (human)
[3] = type: in vivo, healthy subjects (human); conditions: for C max,IDeg,SD, mean estimate: serum, ELISA
Procedure, shortened: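 Fasted healthy adults (n=20) in a randomised, open-label, complete crossover received single SC doses of 0.4 U/kg, 13–21 days apart. Dosing was by syringe into a lifted skinfold of anterior thigh, lower abdominal wall or outer deltoid, each followed by a 24-h euglycaemic clamp (4.5 mmol/L). Serum was sampled over 120 h and assayed by compound-specific sandwich ELISA (LLOQ 20 pmol/L).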

[4] = single SC dose 0.4 U/kg in abdomen, 20 evaluations
[5] = single SC dose 0.4 U/kg in deltoid, 20 evaluations
[6] = single SC dose 0.4 U/kg in thigh, 19 evaluations
[7] = single SC dose 0.4 U/kg, ANOVA of log-transformed AUC
[8] = single SC dose 0.4 U/kg, ANOVA of log-transformed values

For insulin detemir, which “AUC higher following SC injection in abdomen or deltoid than in thigh” value [1] is on record?
Its value is “approximately 10%”.

Which “Half-life after SC administration” value [1] does the source give for insulin glargine here?
The value was 12 h.

Which “GIRmax,SD, mean estimate” value [2, 4] does the source give for insulin degludec here?
Its value is 3.0 mg/(kg·min).

What about the “GIRmax,SD, mean estimate” value [2, 5] of the same substance?
Its value is 3.0 mg/(kg·min).

And the “GIRmax,SD, mean estimate” value [2, 6]?
The value was 2.7 mg/(kg·min).

And the “Maximum concentration (C max,IDeg,SD) higher in deltoid or abdomen than in thigh” value ([3]; single SC dose 0.4 U/kg)?
The value was 23–27%.

And the “C max,IDeg,SD, mean estimate” value [3, 4]?
Its value is 2,388 pmol/L.

What about the “C max,IDeg,SD, mean estimate” value [3, 5] of the same substance?
The value was 2,462 pmol/L.

What about the “C max,IDeg,SD, mean estimate” value [3, 6] of the same substance?
Its value is 1,938 pmol/L.

And the “AUCIDeg,0–120h,SD mean ratio [95 % CI], abdomen vs. deltoid” value [3, 7]?
The value was 1.01 [0.96–1.06].

And the “AUCIDeg,0–120h,SD mean ratio [95 % CI], abdomen vs. thigh” value [3, 7]?
The value was 1.07 [1.03–1.11].

What about the “AUCIDeg,0–120h,SD mean ratio [95 % CI], deltoid vs. thigh” value [3, 7] of the same substance?
The value was 1.06 [1.01–1.10].

What about the “C max,IDeg,SD mean ratio [95 % CI], abdomen vs. deltoid” value [3, 8] of the same substance?
The value was 0.97 [0.84–1.12].

What about the “C max,IDeg,SD mean ratio [95 % CI], abdomen vs. thigh” value [3, 8] of the same substance?
Its value is 1.23 [1.07–1.42].

And the “C max,IDeg,SD mean ratio [95 % CI], deltoid vs. thigh” value [3, 8]?
Its value is 1.27 [1.08–1.49].

And the “Time to reach steady state” value ([1]; once-daily injections)?
The value was 2 to 3 days.
